Source: ChEMBL document CHEMBL1142087 (Antimicrob Agents Chemother, 2007)
The source made the active and inactive calls. The rule behind the calls is not given here.

Assays:
Mus musculus [1] = experiment: Effect on survival of BALB/c mouse infected with influenza A virus (A/duck/Minnesota/1525/1981 (H5N1)) at 300 mg/kg/day, po qid for 5 days administered 84 hrs after infection relative to carboxymethyl cellulose; assay type: functional, organism-based
Mus musculus [2] = experiment: Effect on survival in BALB/c mouse infected with influenza A virus (A/duck/Minnesota/1525/1981 (H5N1)) at 600 mg/kg/day, po administered 60 hrs after infection relative to carboxymethyl cellulose; assay type: functional, organism-based
Mus musculus [3] = experiment: Effect on survival of BALB/c mouse infected with influenza A virus (A/duck/Minnesota/1525/1981 (H5N1)) at 300 mg/kg/day, po once daily for 5 days administered 1 hr after infection relative to carboxymethyl cellulose; assay type: functional, organism-based
Mus musculus [4] = experiment: Inhibition of increase in lung weight of BALB/c mouse infected with influenza A virus (A/duck/Minnesota/1525/1981 (H5N1)) at 100 mg/kg/day, po qid for 5 days administered 1 hr after infection measured on day 6 relative to carboxymethyl cellulose; assay type: functional
Mus musculus [5] = experiment: Effect on survival in BALB/c mouse infected with influenza A virus (A/duck/Minnesota/1525/1981 (H5N1)) at 300 mg/kg/day, po administered 24 hrs after infection relative to carboxymethyl cellulose; assay type: functional, organism-based
Mus musculus [6] = experiment: Effect on survival in BALB/c mouse infected with influenza A virus (A/duck/Minnesota/1525/1981 (H5N1)) at 600 mg/kg/day, po administered 24 hrs after infection relative to carboxymethyl cellulose; assay type: functional, organism-based
Mus musculus [7] = experiment: Lowering of Arterial oxygen saturation decline in BALB/c mouse infected with influenza A virus (A/duck/Minnesota/1525/1981 (H5N1)) at 33 mg/kg/day, po qid for 5 days administered 1 hr after infection measured on day 11 relative to carboxymethyl cellulose; assay type: functional
Mus musculus [8] = experiment: Lowering of Arterial oxygen saturation decline in BALB/c mouse infected with influenza A virus (A/duck/Minnesota/1525/1981 (H5N1)) at 3 mg/kg/day, po twice daily for 5 days administered 1 hr after infection measured on day 11 relative to carboxymethyl cellulose; assay type: functional
Procedure, shortened: (§1)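 Arterial oxygen saturation was measured by pulse oximeter, with the ear probe placed on the thigh and read after 30 s stabilization. Values were taken on day 11, 10 mice per group. Mice dead from infection were assigned 75%. Means were compared with CMC controls by t test.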

Mus musculus [9] = experiment: Lowering of arterial oxygen saturation decline in BALB/c mouse infected with influenza A virus (A/duck/Minnesota/1525/1981 (H5N1)) at 300 mg/kg/day, po qid for 5 days administered 72 hrs after infection measured on day 11 relative to carboxymethyl cellulose; assay type: functional
Mus musculus [10] = experiment: Effect on survival of BALB/c mouse infected with influenza A virus (A/duck/Minnesota/1525/1981 (H5N1)) at 300 mg/kg/day, po qid for 5 days administered 24 hrs after infection relative to carboxymethyl cellulose; assay type: functional, organism-based
Mus musculus [11] = experiment: Effect on survival in BALB/c mouse infected with influenza A virus (A/duck/Minnesota/1525/1981 (H5N1)) at 600 mg/kg/day, po administered 4 hrs after infection relative to carboxymethyl cellulose; assay type: functional, organism-based
Mus musculus [12] = experiment: Effect on survival in BALB/c mouse infected with influenza A virus (A/duck/Minnesota/1525/1981 (H5N1)) at 300 mg/kg/day, po administered 4 hrs after infection relative to carboxymethyl cellulose; assay type: functional, organism-based
Mus musculus [13] = experiment: Lowering of arterial oxygen saturation decline in BALB/c mouse infected with influenza A virus (A/duck/Minnesota/1525/1981 (H5N1)) at 300 mg/kg/day, po qid for 5 days administered 84 hrs after infection measured on day 11 relative to carboxymethyl cellulose; assay type: functional
Mus musculus [14] = experiment: Effect on survival of BALB/c mouse infected with influenza A virus (A/duck/Minnesota/1525/1981 (H5N1)) at 300 mg/kg/day, po qid for 5 days administered 36 hrs after infection relative to carboxymethyl cellulose; assay type: functional, organism-based
Mus musculus [15] = experiment: Lowering of Arterial oxygen saturation decline in BALB/c mouse infected with influenza A virus (A/duck/Minnesota/1525/1981 (H5N1)) at 10 mg/kg/day, po twice daily for 5 days administered 1 hr after infection measured on day 11 relative to carboxymethyl cellulose; assay type: functional; procedure, shortened: as §1
Mus musculus [16] = experiment: Lowering of Arterial oxygen saturation decline in BALB/c mouse infected with influenza A virus (A/duck/Minnesota/1525/1981 (H5N1)) at 100 mg/kg/day, po qid for 5 days administered 1 hr after infection measured on day 11 relative to carboxymethyl cellulose; assay type: functional; procedure, shortened: as §1
Mus musculus [17] = experiment: Effect on survival of BALB/c mouse infected with influenza A virus (A/duck/Minnesota/1525/1981 (H5N1)) at 300 mg/kg/day, po qid for 5 days administered 60 hrs after infection relative to carboxymethyl cellulose; assay type: functional, organism-based
Mus musculus [18] = experiment: Effect on survival of BALB/c mouse infected with influenza A virus (A/duck/Minnesota/1525/1981 (H5N1)) at 300 mg/kg/day, po twice daily for 5 days administered 1 hr after infection relative to carboxymethyl cellulose; assay type: functional, organism-based
Mus musculus [19] = experiment: Lowering of arterial oxygen saturation decline in BALB/c mouse infected with influenza A virus (A/duck/Minnesota/1525/1981 (H5N1)) at 300 mg/kg/day, po qid for 5 days administered 48 hrs after infection measured on day 11 relative to carboxymethyl cellulose; assay type: functional
Mus musculus [20] = experiment: Lowering of arterial oxygen saturation decline in BALB/c mouse infected with influenza A virus (A/duck/Minnesota/1525/1981 (H5N1)) at 30 mg/kg/day, po once daily for 5 days administered 1 hr after infection measured on day 11 relative to carboxymethyl cellulose; assay type: functional
Mus musculus [21] = experiment: Effect on survival of BALB/c mouse infected with influenza A virus (A/duck/Minnesota/1525/1981 (H5N1)) at 100 mg/kg/day, po twice daily for 5 days administered 1 hr after infection relative to carboxymethyl cellulose; assay type: functional, organism-based

Which results are given for `NC(=O)c1nc(F)cnc1O` [FAVIPIRAVIR]?
Activity (Mus musculus [1]): Active; Activity (Mus musculus [2]): Active; Activity (Mus musculus [3]): Active; Activity (Mus musculus [4]): 140 mg; Activity (Mus musculus [5]): Active; Activity (Mus musculus [6]): Active; Activity (Mus musculus [7]): 84.8%; Activity (Mus musculus [8]): 75%; Activity (Mus musculus [9]): 84.1%; Activity (Mus musculus [10]): Active; Activity (Mus musculus [11]): Active; Activity (Mus musculus [12]): Active; Activity (Mus musculus [13]): 81.7%; Activity (Mus musculus [14]): Active; Activity (Mus musculus [15]): 75.5%; Activity (Mus musculus [16]): 85.9%; Activity (Mus musculus [17]): Active; Activity (Mus musculus [18]): Active; Activity (Mus musculus [19]): 87.1%; Activity (Mus musculus [20]): 81.4%; Activity (Mus musculus [21]): Active
